Assay results from different studies.
Lines come from different studies, so protocols differ.
Target: Cyclin-dependent kinase-like 2 (CDKL2, Homo sapiens, UniProt Q92772)
Sequence (Q92772 1-493, as in one of the studies): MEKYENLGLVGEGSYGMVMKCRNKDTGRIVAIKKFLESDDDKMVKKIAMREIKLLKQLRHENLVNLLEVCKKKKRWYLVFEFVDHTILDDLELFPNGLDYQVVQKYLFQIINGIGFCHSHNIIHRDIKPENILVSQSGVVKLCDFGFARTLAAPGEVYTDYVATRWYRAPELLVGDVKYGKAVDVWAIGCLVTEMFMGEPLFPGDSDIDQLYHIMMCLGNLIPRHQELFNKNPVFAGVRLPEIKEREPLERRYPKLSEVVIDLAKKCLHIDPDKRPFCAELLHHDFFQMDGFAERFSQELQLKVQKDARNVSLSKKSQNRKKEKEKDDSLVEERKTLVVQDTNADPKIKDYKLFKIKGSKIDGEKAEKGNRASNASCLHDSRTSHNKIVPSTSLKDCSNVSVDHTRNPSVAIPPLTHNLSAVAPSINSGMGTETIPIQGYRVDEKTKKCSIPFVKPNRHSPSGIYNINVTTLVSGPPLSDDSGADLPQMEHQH

Cn1cc(Cl)c2c(Oc3c(F)cc(Nc4cc(Cl)nc(N)n4)cc3F)ccnc21 — remaining binding (cell-free assay; competition with immobilised ligand; 0.1 µM): 100%
C[C@@H]1CCN(c2nccc(-c3cnn4ncccc34)n2)C1 — remaining binding (binding; 1 µM): 99%
CO[C@@H](C)c1c(Nc2ccc([C@@H](N(C)C(=O)C3CCS(=O)(=O)CC3)C(F)(F)F)cc2)cnc2cc(Cl)nn12 — remaining binding (cell-free assay; competition with immobilised ligand; 1 µM): 88%
O=C(NCCCN1CCOCC1)c1ccc(Nc2nccc(-c3cc4ccccc4s3)n2)cc1 — remaining binding (binding; competition with immobilised ligand; 1 µM): 7.3%
C[C@@H](c1ccc(-n2cnc3c(N)ncnc32)cc1)N1CCc2nn(C)c(Cc3ccccc3)c2C1=O — remaining binding (binding; competition with immobilised ligand; 0.1 µM): 67%
Nc1ncc2c(n1)-c1c([nH]c3ccc(C#CC4CC4)cc13)CCCC2 — remaining binding (binding; competition with immobilised ligand; 1 µM): 96%
O=C(Nc1c[nH]nc1C(=O)NC1CCNCC1)c1cc(F)cc(F)c1 — remaining binding (binding; competition with immobilised ligand; 1 µM): 89%
CN(C)C(=O)Cn1cc(-c2nc(C3(c4ccc(-c5cnc(N)nc5)cc4)CC3)no2)cn1 — remaining binding (cell-free assay; competition with immobilised ligand; 1 µM): 100%
F[C@@H]1CCN(c2nccc(-c3cnn4ncccc34)n2)C1 — remaining binding (binding; 1 µM): 100%
CNC(=O)[C@@H]1CC[C@@H](n2c(-c3ccc4cnccc4c3)nc3ccc(C(=O)NCc4cccc(C(N)=O)c4)cc32)C1 — remaining binding (binding; competition with immobilised ligand; 1 µM): 100%
CCN1CCN(Cc2ccc(C(=O)Nc3ccc(C)c(Oc4ccc5c(c4)CC(=O)N5)c3)cc2C(F)(F)F)CC1 — remaining binding (binding; competition with immobilised ligand; 1 µM): 75%
CN(C)c1ncc(F)c(-c2cnn3ncccc23)n1 — remaining binding (binding; 1 µM): 89%
CS(=O)(=O)N1CCCC(NC(=O)[C@H](CCC2CCCCC2)NC(=O)c2ccc(CNc3ncnc4c3nnn4-c3ccccc3)cc2)C1 (stereo partly shown) — remaining binding (cell-free assay; competition with immobilised ligand; 0.1 µM): 100%
N[C@@H]1CCN(c2nccc(-c3cnn4ncccc34)n2)C1 — remaining binding (binding; 1 µM): 100%
CC(=O)N1CCC(c2ccc(C(=O)NC3=NCCN3)cc2C(F)(F)F)CC1 — remaining binding (cell-free assay; competition with immobilised ligand; 1 µM): 100%
COc1cnc(Nc2cccc(S(N)(=O)=O)c2)nc1N1CCN(c2ccccc2)CC1 — remaining binding (binding; competition with immobilised ligand; 1 µM): 100%
c1cnn2ncc(-c3ccnc(N4CCC45COC5)n3)c2c1 — remaining binding (binding; 1 µM): 91%
CS(=O)(=O)N1CCCC(NC(=O)[C@H](CCC2CCCCC2)NC(=O)c2ccc(CNC(=O)c3cnc4ccccn34)cc2)C1 (stereo partly shown) — remaining binding (cell-free assay; competition with immobilised ligand; 0.1 µM): 85%
O=C(c1ccc(Nc2ncc(Cl)c(-c3ccc(Cl)s3)n2)cc1)N1CCC(N2CCCC2)CC1 — remaining binding (binding; competition with immobilised ligand; 1 µM): 2.3%
Cc1cnn2ncc(-c3ccnc(N(C)C)n3)c2c1 — remaining binding (binding; 1 µM): 100%
N#Cc1ccc(Nc2ccc3[nH]c(=O)[nH]c3c2)c(Cl)c1 — remaining binding (binding; competition with immobilised ligand; 1 µM): 100%
O=C(c1ccc(Nc2ncc(Cl)c(-c3cc4ccccc4s3)n2)cc1)N1CCC(N2CCCC2)CC1 — remaining binding (binding; competition with immobilised ligand; 1 µM): 2.4%
